# Publication PMC3578425 (Pharmacological research : the official journal of the …, 2010)
# Where “and” joins values, the source holds several entries; their conditions need not be identical. Identical values can stand only once. Entries after “also recorded” stand apart in the source; their conditions may differ. Like-named read-outs stand apart in the source and are kept apart here.
# How the values were obtained:
# [1] = molecular target: P2Y1 receptors on human platelets (Homo sapiens, UniProt P47900); experiment: [125I]MRS2500 binding assay with intact washed human platelets; details: for effect on [125I]MRS2500 binding: competing drug up to 100 μM
# P2Y1 receptors on human platelets, sequence (P47900 whole entry): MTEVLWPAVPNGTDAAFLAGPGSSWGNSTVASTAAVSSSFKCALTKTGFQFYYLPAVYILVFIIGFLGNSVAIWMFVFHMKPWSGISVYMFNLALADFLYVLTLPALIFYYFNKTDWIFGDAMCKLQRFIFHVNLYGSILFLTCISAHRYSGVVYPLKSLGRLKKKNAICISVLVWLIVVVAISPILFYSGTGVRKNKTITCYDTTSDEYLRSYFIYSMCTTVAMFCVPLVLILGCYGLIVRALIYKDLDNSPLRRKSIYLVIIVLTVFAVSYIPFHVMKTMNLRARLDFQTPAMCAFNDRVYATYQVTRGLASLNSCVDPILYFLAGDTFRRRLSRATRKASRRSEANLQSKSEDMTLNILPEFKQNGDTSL
# [2] = molecular target: human P2Y1 receptor (Homo sapiens, UniProt P47900); assay type: binding; details: for Ki: read-out: Ki, inhibition of [125I]MRS2500 binding, competition curves
# human P2Y1 receptor, sequence (P47900 whole entry): as above
# [3] = molecular target: P2Y1 receptors on mouse platelets (Mus musculus, UniProt P49650); experiment: [125I]MRS2500 binding assay with intact washed mouse platelets
# P2Y1 receptors on mouse platelets, sequence (P49650 whole entry): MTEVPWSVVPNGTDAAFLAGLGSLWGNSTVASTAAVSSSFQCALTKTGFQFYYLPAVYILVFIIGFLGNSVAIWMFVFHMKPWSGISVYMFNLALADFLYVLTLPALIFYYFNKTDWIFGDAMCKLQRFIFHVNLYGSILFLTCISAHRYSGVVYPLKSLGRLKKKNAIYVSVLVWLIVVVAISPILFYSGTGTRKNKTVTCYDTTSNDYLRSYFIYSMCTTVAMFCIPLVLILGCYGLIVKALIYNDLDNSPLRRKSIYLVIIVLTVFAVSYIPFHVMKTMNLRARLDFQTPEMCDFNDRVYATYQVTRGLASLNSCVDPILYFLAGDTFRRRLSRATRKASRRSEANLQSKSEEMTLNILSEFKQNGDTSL
# Outline: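 Mouse washed platelets were prepared by differential centrifugation in Tyrode's buffer, pH 7.3, with 0.35% human serum albumin and apyrase (0.02 U/ml), held at 150,000 platelets/μl at 37°C. Platelet suspension (400 μl in 0.5 ml) was incubated 5 min with [125I]MRS2500 at 20°C or 37°C, with or without competitors. Samples were filtered on GF/C, washed five times with ice-cold buffer, and gamma-counted. Nonspecific binding was defined with 10 μM MRS2179.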
# [4] = test system: platelets isolated from P2Y1(−/−) mice; experiment: [125I]MRS2500 binding to platelets isolated from P2Y1; set-up: species or system mouse
# [5] = test system: membranes from wild-type insect cells (empty vector-infected Sf9); experiment: [125I]MRS2500 binding to membranes from empty vector-infected; details: wide range of membrane concentrations; nonspecific defined with 30 μM 2MeSADP
# [6] = molecular target: P2Y1 receptor; details: read-out: Kd for the P2Y1 receptor; cited from earlier work
# [7] = human platelets, 37°C, data not shown
# [8] = approximately 0.3 nM [125I]MRS2500, 300 ng membranes, data not shown
# [9] = read-out: Ki, inhibition of [125I]MRS2500 binding, human platelets, competition
# [10] = wild-type mouse platelets, 10 μM competitor
# [11] = P2Y1 receptor-expressing Sf9 membranes
compound,measurement,setting,value
"CNc1nc(I)nc2c1ncn2[C@H]1C[C@H](OP(=O)(O)O)[C@]2(COP(=O)(O)O)C[C@H]12 [[^125I]MRS2500, 2-iodo-N^6-methyl-(N)-methanocarba-2′-deoxyadenosine-3′,5′-bisphosphate]",Bmax (binding sites),"[1]; human platelets, 20°C, data not shown",147 sites/platelet
same,Bmax,"[1]; human platelets, 37°C",151 sites/platelet and 151 ± 1 sites/platelet
same,time binding was stable,[1]; [7],at least 15 min
same,time to apparent steady state binding,[1]; [7],60 to 90 s
same,time to steady state binding,"[1]; intact washed platelets (human or mouse), 20°C or 37°C",≤ 5 min
same,Kd,"[1]; read-out: Kd, saturation binding of [125I]MRS2500, human platelets, 37°C",0.61 nM
same,time steady-state binding was maintained,[2]; [8],at least 40 min
same,time to steady state binding,[2]; [8],≤ 20 min
same,Kd,"[2]; read-out: Kd, saturation binding of [125I]MRS2500, P2Y1 receptor-expressing Sf9 membranes, 4°C, one-site binding",1.1 ± 0.3 nM
same,Bmax for P2Y1 receptor expression in Sf9 cells,[2]; saturation binding of [125I]MRS2500,13.3 ± 2.2 pmol/mg membrane protein
same,Bmax,"[3]; mouse platelets, 20°C, data not shown",253 sites/platelet
same,Kd,"[3]; read-out: Kd, saturation binding of [125I]MRS2500, mouse platelets, 20°C, data not shown",0.5 nM
same,Bmax,"[3]; wild-type mouse platelets, 37°C",229 sites/platelet and 229 ± 23 sites/platelet
same,specific binding of [125I]MRS2500,[4],not observed
same,specific binding of radioligand,[5],did not specifically bind; also recorded: no specific binding
"CNc1nc(Cl)nc2c1ncn2[C@H]1C[C@H](OP(=O)(O)O)[C@]2(COP(=O)(O)O)C[C@H]12 [MRS2279, 2-chloro-N^6-methyl-(N)-methanocarba-2′-deoxyadenosine-3′,5′-bisphosphate]",Kd,[6],~10 nM
"CNc1nc(I)nc2c1ncn2[C@H]1C[C@H](OP(=O)(O)O)[C@]2(COP(=O)(O)O)C[C@H]12 [MRS2500, 2-iodo-N^6-methyl-(N)-methanocarba-2′-deoxyadenosine 3′,5′-bisphosphate]",Ki,[1]; [9],1.2 ± 0.15 nM
"CSc1nc(N)c2ncn([C@@H]3O[C@H](COP(=O)(O)OP(=O)(O)O)[C@@H](O)[C@H]3O)c2n1 [2MeSADP, 2-methylthio-adenosine 5′-diphosphate, reference compound]",effect on [125I]MRS2500 binding,[3]; [10],inhibited
same,effect on residual [125I]MRS2500 binding,[4]; high concentration of competitor,not inhibited
"CSc1nc(N)c2ncn([C@H]3[C@H](O)[C@H](O)[C@@]4(COP(=O)(O)OP(=O)(O)O)C[C@H]34)c2n1 [MRS2365, (1′S,2′R,3′S,4′R,5′S)-4-[(6-amino-2-methylthio-9H-purin-9-yl)-1-diphosphoryloxymethyl]bicyclo[3.1.0]hexane-2,3-diol]",effect on [125I]MRS2500 binding,[3]; [10],inhibited
"Nc1ncnc2c1ncn2[C@@H]1O[C@H](COP(=O)(O)OP(=O)(O)O)[C@@H](O)[C@H]1O [ADP, reference compound]",Ki,[1]; [9],15400 ± 9000 nM
same,Ki,[2]; [11],625 ± 37 nM
same,effect on [125I]MRS2500 binding,"[3]; wild-type mouse platelets, 100 μM competitor",inhibited
"O=c1ccn([C@@H]2O[C@H](COP(=O)(O)OP(=O)(O)OP(=O)(O)O)[C@@H](O)[C@H]2O)c(=O)[nH]1 [UTP, reference compound]",effect on [125I]MRS2500 binding,[2]; concentrations up to 30 μM,no effect
"CSCCNc1nc(SCCC(F)(F)F)nc2c1ncn2[C@@H]1O[C@H](COP(=O)(O)OP(=O)(O)C(Cl)(Cl)P(=O)(O)O)[C@@H](O)[C@H]1O [ARC-69931MX, [dichloro-[[[(2R,3S,4R,5R)-3,4-dihydroxy-5-[6-(2-methylsulfanylethylamino)-2-(3,3,3-trifluoropropylsulfanyl)purin-9-yl]oxolan-2-yl]methoxy-hydroxyphosphoryl]oxy-hydroxyphosphoryl]methyl]phosphonic acid, reference compound]",effect on [125I]MRS2500 binding,[1]; human platelets,Little effect
same,effect on [125I]MRS2500 binding,[3]; [10],no effect
"Nc1ncnc2c1ncn2[C@@H]1O[C@H](COP(=O)(O)CP(=O)(O)OP(=O)(O)O)[C@@H](O)[C@H]1O [!!MeATP, reference compound]",effect on [125I]MRS2500 binding,[1]; human platelets,Little effect
CNc1ncnc2c1ncn2[C@H]1C[C@H](OP(=O)(O)O)[C@@H](COP(=O)(O)O)O1 [MRS2179],Ki,[1],72.5 ± 17 nM
same,effect on [125I]MRS2500 binding,[3]; [10],inhibited
same,Kd,[6],~100 nM
"Nc1ncnc2c1ncn2[C@@H]1O[C@H](COP(=O)(O)OP(O)(O)=S)[C@@H](O)[C@H]1O [ADP!S, reference compound]",Ki,[2]; [11],1750 ± 750 nM
